hERG protect – hERG (human) protection from proarrhythmic block. CHO-hERG, FluxOR thallium flux, dofetilide IC70 present. activation (rescue from dofetilide block), less the hit threshold, % at 10 µM. hit rate 0.51% among 310,000;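 active means activation above the mean of controls blocked by dofetilide plus 5 SD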;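 further: thallium influx through hERG after potassium depolarization seen as dye fluorescence rise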
KCNK9 inh – human KCNK9 channel inhibition | Q9NPC2 | HEK293 KCNK9, FluxOR thallium flux fluorescence; stronger effect = lower value | B-score at 10 µM | hit rate 1.2% among 310,000 | AID 488922;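 active means ratio B-score over 3 SD below the library mean, with starting fluorescence within 5 SD of its mean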;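 further: negative B-score means less thallium flux so channel inhibition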
KCNQ1 inh – inhibitors of human KCNQ1 potassium channel; P51787; CHO-K1 KCNQ1, FluxOR thallium flux fluorescence; stronger effect = higher value; B-score at 10 µM; hit rate 1.3% among 310,000;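 active means compounds whose thallium flux B-score, printed positive for inhibition, exceeds three library SD while starting fluorescence stays within three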;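 further: channel opened by potassium depolarization with thallium stimulus after 20 min compound exposure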
Target sequence (P51787 whole entry, looked up): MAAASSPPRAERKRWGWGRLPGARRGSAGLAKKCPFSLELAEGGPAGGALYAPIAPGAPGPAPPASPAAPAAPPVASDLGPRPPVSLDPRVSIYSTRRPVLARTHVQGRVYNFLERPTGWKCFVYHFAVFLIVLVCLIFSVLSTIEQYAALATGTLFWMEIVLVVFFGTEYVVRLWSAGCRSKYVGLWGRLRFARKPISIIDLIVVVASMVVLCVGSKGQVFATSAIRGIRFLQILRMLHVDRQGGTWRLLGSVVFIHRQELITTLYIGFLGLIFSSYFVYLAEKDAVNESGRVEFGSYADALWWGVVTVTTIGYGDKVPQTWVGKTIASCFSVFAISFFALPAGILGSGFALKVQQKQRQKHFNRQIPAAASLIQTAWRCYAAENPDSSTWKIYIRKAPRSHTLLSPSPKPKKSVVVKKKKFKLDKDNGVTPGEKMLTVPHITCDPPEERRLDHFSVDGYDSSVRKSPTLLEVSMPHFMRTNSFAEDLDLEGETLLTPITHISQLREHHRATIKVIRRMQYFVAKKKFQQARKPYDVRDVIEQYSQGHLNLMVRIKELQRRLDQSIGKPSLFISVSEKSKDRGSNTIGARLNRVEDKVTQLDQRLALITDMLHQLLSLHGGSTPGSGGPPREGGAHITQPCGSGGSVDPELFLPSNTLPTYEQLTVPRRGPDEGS
PHOSPHO1 block – inhibitors of human PHOSPHO1 phosphatase | recombinant PHOSPHO1, absorbance phosphatase assay | inhibition, % at 13.3 µM | AID 1565 | hit rate 1.1% among 290,000 | Q8TCT1; in the data active means inhibition above about 60%
KCNQ1 pot – human KCNQ1 channel potentiation or activation. B-score at 10 µM. hit rate 0.35% among 310,000. AID 2648. CHO-K1 KCNQ1, thallium flux FluxOR fluorescence; stronger effect = higher value;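 active means fluorescence ratio B-score, a plate-corrected score, at least three library SD, with initial intensity B-score within 5 SD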
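System: Stable KCNQ1 CHO-K1 line | Incubation: 90 min dye loading and 20 min compound exposure, both at room temperature | Measure: Ratio B score | Medium: Assay buffer for compound exposure, DMSO matched across wells | Compound dosing: Single-concentration screen | Probe or stimulus: K+/Tl+ depolarizing stimulus | Measured by: Kinetic FluxOR fluorescence, 10 s baseline plus 110 s post-stimulus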
KCNK3 inh – human KCNK3 channel inhibition, primary screen. CHO-KCNK3 thallium flux, FluxOR fluorescence; stronger effect = lower value. B-score at 10 µM. hit rate 0.84% among 340,000. O14649. AID 602410;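 active means B-score under library mean minus 4 SD, starting fluorescence ratio at most library mean plus 5 SD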;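 further: more negative B-score means stronger inhibition of thallium flux through KCNK3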
* = called active by the depositor. Compounds with a hit are over-represented: about 4% of the library has one in this group of screens.

O=[N+]([O-])c1ccc(CSC2=NCCN2)cc1 was read as hERG protect -6.3, KCNK9 inh inactive, KCNQ1 inh inactive, PHOSPHO1 block 13.9, KCNQ1 pot inactive and KCNK3 inh inactive.
Screening COCCn1c(-c2ccc(OC)cc2)cnc1N returned hERG protect -6.9, KCNK9 inh inactive, KCNQ1 inh inactive, PHOSPHO1 block -4.6, KCNQ1 pot inactive and KCNK3 inh inactive.
For Cc1sc2ncnc(N3CCC(C(=O)N(C)CC(=O)Nc4ccc(Cl)c(C(F)(F)F)c4)CC3)c2c1C the results were hERG protect -14.4, KCNK9 inh inactive, KCNQ1 inh 9*, KCNQ1 pot inactive and KCNK3 inh inactive.
For O=[N+]([O-])c1ccc(N/N=C/C=C/c2ccco2)cc1 the results were hERG protect -6.2, KCNK9 inh -7.18*, KCNQ1 inh inactive, KCNQ1 pot inactive and KCNK3 inh inactive.
For Cc1ccc(S(=O)(=O)CC(=O)Nc2nc(-c3ccccc3)cs2)cc1 the results were hERG protect -8.1, KCNK9 inh inactive, KCNQ1 inh 6*, PHOSPHO1 block 1.9, KCNQ1 pot inactive and KCNK3 inh inactive.
For c1ccc(Cc2noc(CN3CCC(CN4CCOCC4)CC3)n2)cc1 the results were hERG protect -1.2, KCNK9 inh inactive, KCNQ1 inh inactive, PHOSPHO1 block 61.1*, KCNQ1 pot inactive and KCNK3 inh inactive.
For CC(=O)NS(=O)(=O)c1ccc(NC(=O)c2oc3c(Cl)cccc3c2C)cc1 the results were hERG protect -6.6, KCNK9 inh inactive, KCNQ1 inh inactive, PHOSPHO1 block -3.1 and KCNQ1 pot inactive.
Screening CCn1c(SCC(N)=O)nc2sc3c(c2c1=O)CCCC3 returned hERG protect 5.4*, KCNK9 inh inactive, KCNQ1 inh inactive, PHOSPHO1 block 14.7, KCNQ1 pot 15* and KCNK3 inh inactive.
`Oc1c(C(c2ccccn2)N2CCC(Cc3ccccc3)CC2)cc(Cl)c2cccnc12` (centres undefined) gave hERG protect -2.1, KCNK9 inh inactive, KCNQ1 inh 13*, PHOSPHO1 block -7.3 and KCNQ1 pot inactive.
COc1ccccc1C(CNC(=O)c1cccc(NS(=O)(=O)c2ccc(C)c(F)c2)c1)N1CCCC1 (centres undefined) was read as hERG protect -15.2, KCNK9 inh inactive, KCNQ1 inh inactive, KCNQ1 pot inactive and KCNK3 inh inactive.
O=C(NC(=S)N1CCc2ccccc21)c1ccccc1 was read as hERG protect 24.0*, KCNK9 inh inactive, KCNQ1 inh inactive, PHOSPHO1 block -8.9, KCNQ1 pot inactive and KCNK3 inh inactive.
`CN(CCO)CC(O)Cn1cnc2c1c(=O)n(C)c(=O)n2C` (centres undefined) (tested in a mixture with another compound) gave hERG protect -3.6, KCNK9 inh inactive, KCNQ1 inh inactive, PHOSPHO1 block 6.0, KCNQ1 pot inactive and KCNK3 inh inactive.
Cc1ccc(-c2nc(N)s[n+]2-c2ccccc2)cc1 was read as hERG protect 10.4*, KCNK9 inh inactive, KCNQ1 inh inactive, PHOSPHO1 block 11.1, KCNQ1 pot inactive and KCNK3 inh inactive.
Cc1cc(NC(=O)NC(=O)c2ccc(F)cc2F)n[nH]1 was read as hERG protect -6.3, KCNK9 inh inactive, KCNQ1 inh inactive, PHOSPHO1 block -25.8, KCNQ1 pot inactive and KCNK3 inh inactive.
Screening O=C(N/N=C/c1ccc(OC(=O)c2ccco2)cc1)c1ccccn1 returned hERG protect -7.7, KCNK9 inh inactive, KCNQ1 inh inactive, PHOSPHO1 block 7.6, KCNQ1 pot inactive and KCNK3 inh inactive.
O=C(O)CN1C(=O)/C(=C\c2cn(CC(=O)N3CCOCC3)c3ccccc23)SC1=S was read as hERG protect -15.0, KCNK9 inh inactive, KCNQ1 inh 6*, PHOSPHO1 block 42.1, KCNQ1 pot inactive and KCNK3 inh inactive.
Screening O=C(Nc1ccc([N+](=O)[O-])cn1)C1CC1 returned hERG protect -4.9, KCNK9 inh inactive, KCNQ1 inh inactive, PHOSPHO1 block -18.5, KCNQ1 pot inactive and KCNK3 inh inactive.
